Source: PubChem
OX1R antag-1 – blocks the human orexin 1 receptor | O43613 | OX1R-expressing cells, FRET antagonist read-out | inhibition, % at 6.6 µM | 330,000 compounds, 1.8% hits | AID 485270; in the data active = inhibition mostly above about 38%, no sharp cut-off; inactive = mostly below about 40%;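 note: 0% = agonist challenge alone and 100% = reference antagonist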
GalR3 antagonist – antagonists of human GalR3; HEK293 GalR3-CNG cAMP membrane potential fluorescence; galR3 body fused to GalR1 C-terminus; 360,000 compounds, 0.44% hits; O60755; inhibition, % at 3 µM; AID 651719;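 active = inhibition above the screen-wide average plus 3 SD, cut at about 13% in these data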;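 note: forskolin and galanin both at EC90 stimulate the cells; cAMP rise reported by CNG channel membrane potential dye signal; 0% = forskolin plus galanin with DMSO and 100% = forskolin alone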
Target sequence (O60755 1-299 limits assumed): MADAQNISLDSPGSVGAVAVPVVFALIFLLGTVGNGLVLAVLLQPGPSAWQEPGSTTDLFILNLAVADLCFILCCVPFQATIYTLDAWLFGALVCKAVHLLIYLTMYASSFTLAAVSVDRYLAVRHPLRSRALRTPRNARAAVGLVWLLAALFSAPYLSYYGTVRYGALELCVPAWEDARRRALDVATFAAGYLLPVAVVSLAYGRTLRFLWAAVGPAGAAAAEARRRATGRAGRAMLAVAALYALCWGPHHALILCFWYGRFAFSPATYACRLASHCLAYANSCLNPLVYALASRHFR
OX1R antag-2 – human HCRTR1 antagonism; 330,000 compounds, 0.43% hits; inhibition, % at 5 µM; CHO/OX1R cells, Fluo-8 calcium fluorescence, orexin A; O43613;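 active = inhibition above its plate's threshold, mean inhibition of all tested compounds on the plate plus 3 SD, cut at about 37% in these data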;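 note: 0% = orexin A challenge wells and 100% = SB-334867-A antagonist wells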
GPR7 antagonist – antagonists of human GPR7 (neuropeptides B/W receptor 1). GPR7-expressing cells, fluorescence antagonist assay. inhibition, % at 4.4 µM. 290,000 compounds, 1.1% hits. AID 1861; in the data active = inhibition above about 16%, passing the limit was not always enough;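 note: cells stimulated with the agonist NPW; 0% = agonist with vehicle and 100% = vehicle without agonist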
Target sequence (P48145 whole entry, looked up): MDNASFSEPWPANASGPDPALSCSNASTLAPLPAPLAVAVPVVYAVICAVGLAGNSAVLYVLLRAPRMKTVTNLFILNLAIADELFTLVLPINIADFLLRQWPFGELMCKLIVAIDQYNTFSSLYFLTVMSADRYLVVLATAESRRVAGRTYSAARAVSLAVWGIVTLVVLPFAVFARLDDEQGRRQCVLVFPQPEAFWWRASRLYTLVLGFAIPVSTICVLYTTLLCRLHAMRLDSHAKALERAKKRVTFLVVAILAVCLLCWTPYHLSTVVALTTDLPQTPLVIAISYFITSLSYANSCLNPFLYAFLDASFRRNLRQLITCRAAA
CHO parental Ca – counter-screen: ATP calcium response change in parental CHO cells | parental CHO-K1, ATP-induced calcium, Fluo-8 fluorescence | inhibition, % at 5.6 µM | 330,000 compounds, 0.63% hits | AID 463079;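 active = inhibition above that plate's mean sample inhibition plus 3 SD, cut at about 26% in these data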;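 note: 0% = ATP-challenged DMSO wells and 100% = DMSO wells without ATP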
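Material: Parental CHO cells | Reagent: ATP | Compound dosing: Single nominal dose of 5.6 µM per compound | Detection: Intracellular calcium via Fluo-8 no-wash fluorescent dye | Read-out: % inhibition of ATP-induced calcium mobilization | Benchmarks: Low control ATP plus DMSO, high control DMSO only | Replicates: Singlicate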
GalR3 antag conf – GalR3 (human) antagonism, confirmation; shares compounds with GalR3 antagonist; HEK293 GalR3 CNG cAMP biosensor, membrane potential fluorescence; galR3 fused to GalR1 carboxy tail; challenged with forskolin and galanin at EC90; inhibition, % at 3 µM; 1,600 compounds, 59% hits;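 active = inhibition above the primary screen's cutoff, the mean inhibition of all screened compounds plus 3 SD, cut at about 13% in these data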;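 note: 0% = forskolin plus galanin and 100% = forskolin alone with DMSO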
CNG parental – acts as nonspecific agonist in parental HEK-CNG cells | activation, % at 3 µM | 1,600 compounds, 10% hits | HEK293-CNG parental cells, cAMP membrane potential fluorescence; normalised: DMSO wells 0%, forskolin wells 100% | AID 652268 | shares compounds with GalR3 antagonist; in the data active = activation above about 1.3%
* marks the source's active call; other numbers are inactive results; · = not tested or not shown. Sampled rows, rich in hits. Any-hit rate of the full collection: about 3.1%.

SMILES	OX1R antag-1	GalR3 antagonist	OX1R antag-2	GPR7 antagonist	CHO parental Ca	GalR3 antag conf	CNG parental
COc1ccc(CC2(CO)CCN(Cc3ccc(OC(F)(F)F)cc3)CC2)cc1	7	17*	-23	-9	-12	-4	1.8*
Cc1ccc(-c2nc(CSCC(=O)N3CCN(c4ccccn4)CC3)c(C)o2)cc1	38	9	-30	4	16	·	·
CCCCNC(=O)C1c2ccccc2OCC(=O)N1CCOC (configuration not stated)	·	-2	·	·	·	·	·
COc1ccc(CC2(CO)CCN(CC3=Cc4cc(Cl)ccc4OC3)CC2)cc1	70	70*	43*	5	64*	76*	2.2*
CCC(NC(=O)c1ccccc1NC(=O)C(C)(C)C)C(=O)N1CCCC1 (configuration not stated)	12	15*	-28	-5	-29	7	0
O=C1NC[C@H](CCCCN2CCN(CC3CCCCC3)C(=O)C2=O)N(Cc2ccccc2)C1=O	·	-6	·	·	·	·	·
O=C(NCC(=O)N1CCN(Cc2ccccc2)CC1)c1ccc(Cl)cc1	18	1	-16	-14	-15	·	·
Cc1ccc(C(=O)Nc2cccc(-c3cn4ccccc4n3)c2)cc1	44	-7	-21	-17	-18	·	·
COc1ccc(Cc2c(C3CCCCC3)nc3ccc(C)cn23)c(C)c1	·	-3	·	·	·	·	·
CC(Nc1ncnc2sccc12)c1ccccc1 (configuration not stated)	36	94*	12	10	42*	105*	0
O=C(Nc1ccc(Oc2ccccc2)cc1)c1csc(COCCO)n1	·	92*	·	·	·	113*	-1
CCc1c(-c2cccc(OC)c2)ncn1CCc1ccccc1OC	·	-10	·	·	·	·	·
COc1ccc(C(=O)Nc2ccc(N3CCOCC3)cc2)cc1S(=O)(=O)N1CCOCC1	·	-2	·	·	·	·	·
O=C(Nc1ccc(C(=O)O)cc1)Nc1cccc([N+](=O)[O-])c1	18	2	-14	3	-11	·	·
Cc1[nH]nc(NCCO)c1[N+](=O)[O-]	11	·	-8	-7	-14	69*	-1
Cc1cnc(N2C(=O)c3ccc([N+](=O)[O-])cc3C2=O)s1	52	6	-6	-7	-24	·	·
CC[C@@H]1CCC[C@@H](O)[C@@H](C)C(=O)O[C@H](C)[C@@H](C)C/C=C(C)/C(OC)=C\C(=O)N(C)C([C@@H](C)CC)C(=O)N(C)[C@@H](C(C)C)C(=O)N(C)[C@@H](COC)C(=O)N2CCC[C@H]2C(=O)N(C)[C@@H](C(C)C)C(=O)N2CCC[C@H]2C(=O)O1 (some centres not stated)	·	101*	·	·	·	115*	-1
O=C(NCC1CCN(C(=O)C(=O)c2cccs2)CC1)c1ccc2c(c1)OCO2	·	-1	·	·	·	·	·
O=C(O)c1ccc(NC(=O)c2cccc(N3C(=O)C4C5CCC(C5)C4C3=O)c2)cc1 (configuration not stated)	2	-2	2	10	5	·	·
C[C@@H]1CN([C@H](C)CO)C(=O)CCCn2nncc2CO[C@@H]1CN(C)C(=O)c1cc(-c2ccccc2)on1	·	-5	·	·	·	·	·
COc1cc(/C=C(\NC(=O)c2ccccc2)C(=O)Nc2nccs2)ccc1OC(C)=O	2	-5	-37	1	-18	·	·
Cc1ccc(CCNc2ncnc(Cl)c2N)cc1	·	104*	·	·	·	104*	0
CC(=O)Oc1ccc(C23CC4CC(CC(C4)C2)C3)cc1C(=O)O	28	·	-3	1	-2	·	·
CC(C)[C@H](NC(=O)c1ccc(Cl)cc1Cl)C(=O)N1CCC[C@H]1C(=O)NCCc1ccccc1Cl	·	-6	·	·	·	·	·
O=C1Nc2ccccc2C1=Nc1cccc([N+](=O)[O-])c1	21	-11	-12	9	-7	·	·
SMILES	OX1R antag-1	GalR3 antagonist	OX1R antag-2	GPR7 antagonist	CHO parental Ca	GalR3 antag conf	CNG parental
Cc1ccc[n+](Cc2ccc([N+](=O)[O-])cc2)c1	37	-7	-6	-9	0	·	·
COCCCNC(=O)C[C@H]1C[C@@]2(C(=O)OC)C(=C[C@H](C(C)(C)C)O[C@@H]2C)N(CCc2ccc(OC)c(OC)c2)C1=O	·	-1	·	·	·	·	·
CN(CC(=O)N1CC(=O)N(CCc2ccccc2)C(=O)C1)S(=O)(=O)c1cccc2nsnc12	32	-3	-12	-15	-10	·	·
C=CCNC(=S)N1C[C@H]2CON(C)[C@H]2C[C@H]1c1ccccc1Br	·	-6	·	·	·	·	·
C=CCNc1cccc2c1S(=O)(=O)N[C@@H](C)CO2	·	-4	·	·	·	·	·
CC1CCN(C(=O)c2[nH]cnc2C(=O)Nc2ccccc2F)CC1	·	-4	·	·	·	·	·
COc1ccc(CC(=O)NCc2nnc(SCc3ccc([N+](=O)[O-])cc3)n2C)cc1	13	-3	1	-9	-3	·	·
CC1CCC2C(=O)N(c3ccc(Cc4ccncc4)cc3)C(=O)C2C1 (configuration not stated)	19	91*	3	9	25	109*	-1
O=C(Nc1nc(-c2ccc3c(c2)OCCO3)cs1)c1ccc(S(=O)(=O)N2CCCCC2)cc1	8	20*	3	9	2	15*	-1
COc1ccc(C(=O)NCC(=O)OCC(=O)c2ccc3c(c2)NC(=O)CO3)cc1OC	17	72*	-6	-4	-4	-2	0
COCCCNC(=O)C[C@@H]1C[C@@]2(C(=O)OC)CCCCC=C2N(Cc2ccc(Cl)cc2Cl)C1=O	·	-6	·	·	·	·	·
Cc1ccc(-n2ncc3c2CCCC3NC(=O)c2ocnc2C)cc1C (configuration not stated)	39	101*	29	2	27	113*	0
c1nnc(NCNc2nncs2)s1	·	-6	·	·	·	·	·
CC(C)(C)S(=O)N1C[C@H]2CC(=O)C=C2[C@@H]1CCO (some centres not stated)	·	-5	·	·	·	·	·
Cc1ccc2nc3nc(NCC4CCCO4)c(C(=O)NC4CCCC4)cc3c(=O)n2c1 (configuration not stated)	43	9	-19	-10	-17	·	·
O=C(O)C12CC3CC(C1)CC(n1ncc(NCc4ccco4)c(Cl)c1=O)(C3)C2	30	3	-2	-16	-12	·	·
COc1cc(NC(=O)COC(=O)C2CC(O)CN2S(=O)(=O)c2ccc(Cl)cc2)c(C)cc1[N+](=O)[O-] (configuration not stated)	·	24*	·	·	·	47*	0
O=C1C(C=NC2CC2)=C(O)c2ccccc21	29	14*	-21	1	-8	4	0
CSc1ccccc1OCc1cc(C(=O)N2CCC(c3ccncc3)CC2)no1	54	75*	13	12	26	94*	0
Cc1oc(-c2ccccc2)cc1C(=O)Nc1cccc(/C=C/C(=O)O)c1	·	75*	·	0	·	111*	0
